Data set [1] is described as follows: Cytotoxicity against LPS-induced mouse RAW264.7 cells assessed as cell survival up to 100 uM by MTT assay relative to control. Conditions: LPS-induced RAW264.7 cells, read-out: Survival. Format: cell-based. In a few lines: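 MTT viability assay on LPS-activated RAW264.7 cells, the same cells used for the NO assay; tested at concentrations up to 100 μM; triplicate experiments.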
(In general: Tetrazolium dyes change colour on reduction, which living cells bring about.)

In another data set the test system is RAW264.7. Kind of data set: Antiinflammatory activity in mouse RAW264.7 cells assessed as inhibition of LPS-induced nitric oxide production preincubated for 2 hrs followed by LPS stimulation measured after 18 hrs by Griess assay. The format is functional, cell-based. In a few lines: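 LPS-activated RAW264.7 macrophages; nitric oxide production measured and IC50 derived; L-NAME as positive control; triplicate experiments.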
In general terms: The Griess reaction detects nitrite, a stable product of nitric oxide.

pIC50: −log10 of the molar value.

Regarding `Cc1cc(O)cc(O)c1C(=O)O[C@@]1(C)C(=O)C2=C(C=C(/C=C/CO)OC2)C[C@H]1O`, in data set [1], the viability was 90%. For the same molecule, the pIC50 (commonly the IC50 on a negative log10 scale, so that one unit is a factor of ten) in the data set with RAW264.7 is 5.04.

On to `Cc1cc(O)cc(O)c1C(=O)O[C@@H]1CC2=C(CO[C@](O)(CCC(=O)O)C2)C(=O)[C@]1(C)O` (relative stereo), for which the viability in data set [1] turned out to be 90%.

Regarding `Cc1cc(O)cc(O)c1C(=O)O[C@@H]1CC2=C(CO[C@@](O)(CCCO)C2)C(=O)[C@]1(C)O` (relative stereo), the viability in data set [1] was 90%.

Consider `Cc1cc(O)cc(O)c1C(=O)O[C@@H]1CC2=C(COC(/C=C/C(=O)O)=C2)C(=O)[C@]1(C)O` (relative stereo), for which the viability in data set [1] worked out at 90%.

Turning to `Cc1cc(O)cc(O)c1C(=O)O[C@@H]1CC2=C(CO[C@](O)(CCCO)C2)C(=O)[C@]1(C)O` (relative stereo), the viability in data set [1] turned out to be 90%. For the same molecule, the negative logarithm of the IC50 (pIC50) in the data set on RAW264.7 was 4.59.

`Cc1cc(O)cc(O)c1C(=O)O[C@@H]1CC2=C(CO[C@@](O)(CCC(=O)O)C2)C(=O)[C@]1(C)O` (relative stereo): the viability in data set [1] was 90%.

`Cc1cc(O)cc(O)c1C(=O)O[C@@H]1CC2=C(COC(CCC(=O)O)=C2)C(=O)[C@]1(C)O` (relative stereo): in data set [1], the viability was 90%. Besides, the pIC50 in the data set on RAW264.7 is 4.40.

Regarding `COC(=O)[C@@H](N)CCCNC(=N)N[N+](=O)[O-]` [L-NAME], the pIC50 with RAW264.7 is 4.51.

The values above are taken from ChEMBL document CHEMBL4004818, “Montagnuphilones A-G, Azaphilones from Montagnulaceae sp. DM0194, a Fungal Endophyte of Submerged Roots of Persicaria amphibia” (J Nat Prod, 2017).
